# Reference: the EternaBench riboswitch data
# Assays:
# MS2 coat protein [1] = assay: apparent Kd, MS2 coat protein; higher = weaker binding; RNA-MaP array
# Outline: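 Designed RNAs were transcribed on an Illumina sequencing chip from sequenced DNA templates. They were incubated at room temperature with fluorescently labeled MS2 coat protein at 1.5 nM to 3 μM, for 0.8–1.5 h at the lowest to 10–20 min at the highest concentrations, in Tris-HCl pH 7.5 buffer with KCl, MgCl2, BSA, DTT, tRNA and Tween20, with or without input ligand. Apparent Kd is the median of per-cluster binding-curve fits. Designs measured on fewer than 10 clusters were excluded.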
# MS2 coat protein [2] = assay: apparent Kd, MS2 coat protein; higher = weaker binding; RNA-MaP array; FMN 200 µM where present
# Outline: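 Green signal was scaled to red-channel RNA signal and control-cluster median Fmax, and the apparent Kd was taken as the median of filtered per-cluster binding-curve fits. The binding series used SNAP-549-labelled MS2 coat protein from 0.7 or 1.5 nM, doubling to 3 µM, on designs transcribed by stalled E. coli RNA polymerase on Illumina sequencing-chip clusters. Each series ran without and then with constant ligand in 100 mM Tris-HCl pH 7.5, 80 mM KCl, 4 mM MgCl2, BSA, DTT, yeast tRNA and Tween-20.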
# [3] = designed as: OFF switch for flavin mononucleotide, no ligand
# [4] = ligand present: flavin mononucleotide, designed as: OFF switch for flavin mononucleotide
# [5] = designed as: ON switch for flavin mononucleotide, no ligand
# [6] = ligand present: flavin mononucleotide, designed as: ON switch for flavin mononucleotide
sequence,measurement,setting,value
AUUAAUUCAGGAUAUACAUGAGGAUCACCCAUGUGGCGAAAGAACAUAUAGGAAACAAGUAGAAGGGAAUAGAU,apparent Kd,MS2 coat protein [1]; [3],17.9 nM
same,apparent Kd,MS2 coat protein [1]; [4],16.4 nM
CGGGACAUGAGGAUCACCCAUGUACGAUCCCGAGGACCGGUACGGCCGCCACUCGCUAGCGUUGAGUCGCGACUUUCAUAACUAA,apparent Kd,"MS2 coat protein [1]; designed as: ON switch for tryptophan, no ligand",74.4 nM
same,apparent Kd,"MS2 coat protein [1]; ligand present: tryptophan, designed as: ON switch for tryptophan",43.3 nM
UUGCAGGCAGGAUAUACGGUAUAUAACAUGAGGAUCACCCAUGUUCUUCACGAUCCCUGCGUAGAAGGGCCACAUU,apparent Kd,MS2 coat protein [1]; [3],4.96 nM
same,apparent Kd,MS2 coat protein [1]; [4],5.25 nM
CAGCCACAUGAGGAUCACCCAUGUGAUGAUACCAGCUUCGUCUUAAGCCCUUGGCAGCAUAUCUCUUUGUUCUCAUACAUAGCAU,apparent Kd,"MS2 coat protein [1]; designed as: ON switch for theophylline, no ligand",11.1 nM
same,apparent Kd,"MS2 coat protein [1]; ligand present: theophylline, designed as: ON switch for theophylline",12.3 nM
GGUGCACAUGAGGAUCACCCAUGUGAGGAUAUGUGAAACGAGCUGAAUGCCAACCAAAACAGAAGGCACAAUGG,apparent Kd,MS2 coat protein [1]; [3],18.3 nM
same,apparent Kd,MS2 coat protein [1]; [4],19 nM
UAGCAAUGCGAAGGAUAUGUCGCCCUCCCAAGGACAGAAGGUCGGAACUGUUUACAUGAGGAUCACCCAUGUGGUAAUUAACAA,apparent Kd,MS2 coat protein [1]; [5],21.8 nM
same,apparent Kd,MS2 coat protein [1]; [6],15.6 nM
GUGGGCCGGGUAGGAUAUCGACAUGAGGAUCACCCAUGUGUGAGUUGAUGAACUCACGGAUAGCCCGAGAAGGACCUCAGGGCU,apparent Kd,MS2 coat protein [1]; [5],17.9 nM
same,apparent Kd,MS2 coat protein [1]; [6],16.2 nM
UUUAUAAUCGUAAGGAUAUCCGCGUUAGUCCACCCGGAGAAGGUACAUGAGGAUCACCCAUGUGAACUAUGGGU,apparent Kd,MS2 coat protein [1]; [3],24.4 nM
same,apparent Kd,MS2 coat protein [1]; [4],28.5 nM
CGUCGAUAACCACAUGAGGAUCACCCAUGUAAUGUGGUGUGGAGAAGGUCGUGCUAGUUCUAUACGAAGGAUAUCCACGAAUCU,apparent Kd,MS2 coat protein [1]; [3],124 nM
same,apparent Kd,MS2 coat protein [1]; [4],98.3 nM
GUAAGCAAGCAAGGAUAUGAUAUAAAUUCGAUAUCAGAAGGUGCCUUUCCUAGUCGAAUACAUGAGGAUCACCCAUGUCAGCAA,apparent Kd,MS2 coat protein [1]; [5],25.6 nM
same,apparent Kd,MS2 coat protein [1]; [6],18 nM
CAACUGAGCGUAAAUUACCUGAACAUGAGGAUCACCCAUGUGGAGGAUAUUGACUUAGCAAAACUCGAGAAGGCCACUGGGUAG,apparent Kd,MS2 coat protein [2]; [3],44.6 nM
same,apparent Kd,MS2 coat protein [2]; [4],18.5 nM
UUGAUAAGGAGAGGAUAUUGACAUGAGGAUCACCCAUGUACAUGGGAAUAUUUACUGAAUUCUUACGAGAAGGCUUACAUAUUU,apparent Kd,MS2 coat protein [2]; [3],124 nM
same,apparent Kd,MS2 coat protein [2]; [4],66.7 nM
UUGGACGUCGUAGGAUAUGUAGGAUAUUCCAACAUGAGGAUCACCCAUGUUGACAUGGAAGAAGGACAGAAGGACGAUGUCCAU,apparent Kd,MS2 coat protein [2]; [5],4.28 nM
same,apparent Kd,MS2 coat protein [2]; [6],3.63 nM
GGGUACAUCGGAGGAUAUCAUGUAAAUACAUGAGGAUCACCCAUGUCGAUGGAGACAUCGGAGAUUGAGAAGGCCGAUGUAGCG,apparent Kd,MS2 coat protein [2]; [5],190 nM
same,apparent Kd,MS2 coat protein [2]; [6],9.12 nM
GCGUUUACGGUUGACACUUAGCGAGAGGAUAUGGAAAACAAGACAUGAGGAUCACCCAUGUACUAUCAGAAGGCUCGAGUACGC,apparent Kd,MS2 coat protein [2]; [5],8.65 nM
same,apparent Kd,MS2 coat protein [2]; [6],5.29 nM
AACCAGUUGGUAGGAUAUGGUACAGUACCCGUACCAGAAGGACCAACAUGAGGAUCACCCAUGUUGGAAAGUCAACAUUAAUGA,apparent Kd,MS2 coat protein [2]; [3],6.51 nM
same,apparent Kd,MS2 coat protein [2]; [4],14 nM
CCCUCACAUGAGGAUCACCCAUGUCAGGAUAUGCGCGGCCAAAAGGGCUGCUAAGGCAGCAGAAGGGACGUGAA,apparent Kd,MS2 coat protein [2]; [3],15.9 nM
same,apparent Kd,MS2 coat protein [2]; [4],19.5 nM
GCCAUCGCAUGAGGAUAUAAUCGGGUUUCCCGUUUAGAAGGCAUGUCAUAAGACAUGAGGAUCACCCAUGUAGUUAAGAUGGCA,apparent Kd,MS2 coat protein [2]; [5],471 nM
same,apparent Kd,MS2 coat protein [2]; [6],27 nM
ACAAAAUUGAUCCAAUUUACCAACAUGAGGAUCACCCAUGUGCAGGAUAUGCUAAAGAUGAAUAAGCAGAAGGGCAAAUACAUA,apparent Kd,MS2 coat protein [2]; [3],239 nM
same,apparent Kd,MS2 coat protein [2]; [4],708 nM
GACUGCAUGUAAGGAUAUCGACUGGAUAACAGUCGAGAAGGUACAUGAGGAUCACCCAUGUAAUAAGAUCAAUAAUAAGCAGUC,apparent Kd,MS2 coat protein [2]; [3],14.4 nM
same,apparent Kd,MS2 coat protein [2]; [4],31.3 nM
CGCUAGUCAGGAUAUACGAACAUGUCACAAGACGUGAAGGGACAUGAGGAUCACCCAUGUAGAAGGGACUAGCA,apparent Kd,MS2 coat protein [2]; [3],44.1 nM
same,apparent Kd,MS2 coat protein [2]; [4],171 nM
UAAACAUGAGGAUCACCCAUGUAAAGAUCGGUAGUAGAGAGUGAGGAUAUACUAAAAUUUAUAGAGUAGAAGGCACUGGGUUCU,apparent Kd,MS2 coat protein [2]; [5],38.4 nM
same,apparent Kd,MS2 coat protein [2]; [6],28.6 nM
AGUGUCAUCGAGAAGGCCUCAACAUGAGGAUCACCCAUGUUGCAAAAUGGGAGGAUAUCGAUGAUACAGCUACGUUUCGUAGCA,apparent Kd,MS2 coat protein [2]; [5],15.3 nM
same,apparent Kd,MS2 coat protein [2]; [6],5.21 nM
UGAGUGCGUGUUAGGAUAUGGUUUGGUAUUUCGGGCUAGAAGGGACAUGAGGAUCACCCAUGUAAUUGAUAGGU,apparent Kd,MS2 coat protein [2]; [3],47 nM
same,apparent Kd,MS2 coat protein [2]; [4],53 nM
AAACAGGGAGGAUAUACAUAGAUCCUCUAACCUAAUUGGUCACAUGAGGAUCACCCAUGUAGAAGGCCCUUAGG,apparent Kd,MS2 coat protein [2]; [4],11.3 nM
AAAUGCCUGUCGAUGCUCGACAUGAGGAUCACCCAUGUAUGGCAGGAUAUGCAGAACUGACUCGUGCAGAAGGGCUAUACCUAA,apparent Kd,MS2 coat protein [2]; [3],8.06 nM
same,apparent Kd,MS2 coat protein [2]; [4],24.7 nM
